Measurements taken from PubChem BioAssay AID488934 (Broad Institute, 2010).
Inconclusive results are not listed. Calls of active or inactive are those of the source.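 Rule for the calls: active = compounds raising caspase signal whose fitted AC50 lies at or below the top valid dose tested; inconclusive = flat curve at 30 to 70 percent activity, or a poor fit; inactive = the rest.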

What was measured:
[1] = Caspase-Glo signal, Mel501 melanoma line – cell-based, human Mel501, dry powder, A1 (Bcl2A1) inhibitor project, dose response (AID 488934); details: Mel501 melanoma cells, caspase-3/7 Glo luminescence, 6 h
Procedure, shortened: (§1)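 Assay system: Human Mel501 melanoma cell line | Quantity: 2500 cells per well | Medium: RPMI-1640, 10% FBS, plus TSA | Times: 6 h compound at 37 °C, 1 h reagent at room temperature | Signal: Luminescence from DEVD-linked luciferin caspase-3/7 substrate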

[2] = test system: Mel501 melanoma cells, caspase-3/7 Glo luminescence, 6 h; test: as above
Procedure, shortened: as §1

With C=C1[C@@H](C)[C@H]2[C@H](Cc3ccccc3)NC(=O)[C@]23[C@H](OC(C)=O)/C=C/[C@](C)(O)C(=O)[C@@H](C)C/C=C/[C@H]3[C@@H]1O the caspase activation ([1]; at 150 µM (top of the series)) was 0.757% (inactive).

For Cc1c(CCOC(=O)c2ccc(N3CCOCC3)c([N+](=O)[O-])c2)sc[n+]1CC#N, the AC50 [2] was 18.8 µM.

With Cc1ccc(CS(=O)(=O)c2ncc(Cl)c(C(=O)Nc3nnc(C(C)C)s3)n2)cc1 the caspase activation ([1]; at 150 µM (top of the series)) was -1.79% (inactive).

For CCc1cc2c(=O)c(-c3cnn(-c4ccccc4)c3)c(C)oc2cc1OCC(=O)Nc1cccc(C)c1, the caspase activation ([1]; at 150 µM (top of the series)) was 0.716% (inactive).

With CCSc1nnc(NC(=O)c2nc(S(=O)(=O)Cc3ccc(F)cc3)ncc2Cl)s1 the caspase activation ([1]; at 150 µM (top of the series)) was -2.12% (inactive).

With Cc1ccc(Sc2c([N+](=O)[O-])c(=O)n(C)c3ccccc23)cc1 the AC50 [2] was 69.7 µM.

With C/C1=C/C(=O)O[C@@H]2C[C@@H](CC[C@H](C)/C=C\CC1)O[C@@](O)(C1CSC(=O)N1)C2 (stereo partly drawn) the caspase activation ([1]; at 150 µM (top of the series)) was 0.0337% (inactive).

In the case of Cc1cccc(NC(=O)/C(C#N)=C/c2cn(CC(=O)NCc3ccco3)c3ccccc23)c1, the AC50 [2] is reported as > 150 µM (inactive).

With O=C(Oc1cccc(/C=N/Nc2nc(Nc3ccccc3)nc(N3CCOCC3)n2)c1)c1ccco1 the caspase activation ([1]; at 150 µM (top of the series)) was 0.28% (inactive).

Work on Cc1cc(C(=O)CCl)c(C)n1CCc1ccc(Cl)cc1 yielded an AC50 [2] of 17.8 µM.

In the case of C=C1[C@@H](C)[C@H]2[C@H](Cc3ccccc3)NC(=O)[C@]23OC(=O)/C=C\[C@H](O)CCC[C@@H](C)C/C=C/[C@H]3[C@@H]1O, the caspase activation ([1]; at 150 µM (top of the series)) is reported as 0.77% (inactive).

In the case of Cc1c(C=O)c(C=O)c(C)n1Cc1ccccc1, the AC50 [2] is reported as > 150 µM (inactive).

In the case of COc1cc(/C=C(/C#N)c2nc3ccccc3[nH]2)ccc1OCC(=O)Nc1ccccc1C(C)C, the caspase activation ([1]; at 150 µM (top of the series)) is reported as 1.07% (inactive).

With CC(=O)N[C@H]1[C@H](O[C@H]2CC[C@@]3(C)C(CC[C@]4(C)C3CC=C3[C@@H]5CC(C)(C)CC[C@]5(C(=O)OC5OCC(O)C(O)C5O)C(O)C[C@]34C)C2(C)C)O[C@H](COC2OCC(O)C(OC3OCC(O)C(O)C3O)C2O)[C@@H](O[C@@H]2O[C@@H](C)[C@H](O)[C@@H](O)[C@H]2O[C@@H]2O[C@@H](C)[C@H](O)[C@@H](O)[C@H]2O)[C@@H]1O (stereo partly drawn) the caspase activation ([1]; at 135 µM (top of the series)) was -0.618% (inactive).

In the case of CCc1nnc(NC(=O)c2nc(S(=O)(=O)Cc3ccccc3)ncc2Cl)s1, the caspase activation ([1]; at 150 µM (top of the series)) is reported as -0.521% (inactive).

For Cc1cccc(CS(=O)(=O)c2ncc(Cl)c(C(=O)Nc3nnc(C(C)C)s3)n2)c1, the caspase activation ([1]; at 150 µM (top of the series)) was -1.69% (inactive).

For CC(C)(C)n1nc(-c2ccc(Cl)cc2)c2c(N)ncnc21, the caspase activation ([1]; at 150 µM (top of the series)) was 2.25% (inactive).

In the case of COc1cccc(C(=O)C(C#N)=C(SC)SC)c1, the caspase activation ([1]; at 150 µM (top of the series)) is reported as -0.394% (inactive).

Compound COc1ccc(N(C(=O)CCl)C(C(=O)NCCc2ccccc2)c2cccs2)cc1Cl (stereo not drawn) has an AC50 [2] of 30.1 µM.

In the case of Nc1nc(F)nc2c1ncn2[C@@H]1O[C@H](CO)[C@@H](O)[C@H]1O, the caspase activation ([1]; at 150 µM (top of the series)) is reported as 0.438% (inactive).

In the case of O=C(CCl)N=c1sccn1Cc1ccccc1Cl, the caspase activation ([1]; at 150 µM (top of the series)) is reported as 2.16% (inactive).

With Cn1c(=NC(=O)CCl)sc2ccccc21 the caspase activation ([1]; at 150 µM (top of the series)) was 0.601% (inactive).

For CCOC(=O)CSC1=N/C(=C/c2ccc(-n3cncn3)cc2)C(=O)N1C(C)=O, the caspase activation ([1]; at 150 µM (top of the series)) was 0.822% (inactive).
